Results published in ChEMBL document CHEMBL1152833, “Synthesis of some novel N4-(naphtha[1,2-d]thiazol-2-yl)semicarbazides as potential anticonvulsants” (Eur J Med Chem, 2009).
Activity calls are given as the source filed them.

Legend:
Mus musculus [1] = assay: Neurotoxicity in ip dosed Swiss albino mouse assessed as minimum drug concentration required for falling off the rotarod by half or more of mouse after 0.5 hrs by rotarod test; assay type: toxicity, organism-based; conditions: in vivo
Summary of the method: (§1)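 Rotarod test in male Swiss albino mice (18–25 g) after i.p. dosing at 30, 100 and 300 mg/kg, read at 0.5 and 4 h. Mice falling within 30 s in a pre-check were excluded. Neurotoxicity was scored as the minimum dose at which half or more of the mice fell off the rod.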

Mus musculus [2] = assay: Anticonvulsant activity in ip dosed Swiss albino mouse assessed as minimum drug concentration required for inhibition of maximal electroshock-induced seizure in half or more of mouse after 4 hrs by MES test; assay type: functional
Summary of the method: (§2)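 Male Swiss albino mice (18–25 g) received compound i.p. at 30, 100 and 300 mg/kg. MES seizures were induced after 0.5 and 4 h, with a drop of 0.9% saline placed in the eye before the electrodes went on. Protection meant abolition of the hind-limb tonic extensor component. The tabulated value is the minimum dose protecting half or more of the mice.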

Mus musculus [3] = assay: Anticonvulsant activity against maximal electroshock-induced seizures in Swiss albino mouse at 300 mg/kg, ip after 0.5 hrs by MES test; assay type: functional, organism-based; parameters: dose 300 mg/kg; summary of the method: as §2
Mus musculus [4] = assay: Anticonvulsant activity against pentylenetetrazole-induced seizures in Swiss albino mouse at 300 mg/kg, ip after 4 hrs by scPTZ test; assay type: functional, organism-based; parameters: dose 300 mg/kg
Summary of the method: (§3)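 Male Swiss albino mice (18–25 g) were dosed i.p. at 30, 100 and 300 mg/kg, examined at 0.5 and 4 h. PTZ 85 mg/kg (CD97) was given and the animals were […]. Protection meant absence of any threshold convulsion, i.e. clonic spasm lasting at least 5 s. The value is the minimum dose active in half or more of the mice.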

Mus musculus [5] = assay: Neurotoxicity in ip dosed Swiss albino mouse assessed as minimum drug concentration required for falling off the rotarod by half or more of mouse after 4 hrs by rotarod test; assay type: toxicity, organism-based; conditions: in vivo; summary of the method: as §1
Mus musculus [6] = assay: Anticonvulsant activity in ip dosed Swiss albino mouse assessed as minimum drug concentration required for inhibition of pentylenetetrazole-induced seizures in half or more of mouse after 0.5 hrs by scPTZ test; assay type: functional; summary of the method: as §3
Rattus norvegicus [7] = assay: Anticonvulsant activity against pentylenetetrazole-induced seizures in Wistar albino rat at 50 mg/kg, po after 2 hrs by scPTZ test; assay type: functional, organism-based; parameters: dose 50 mg/kg
Summary of the method: (§4)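 Male Wistar rats (100–125 g) were given compound orally at 50 mg/kg. They were challenged with scPTZ at 70 mg/kg at 0.25, 0.5, 1.0 and 2.0 h, and seizures were watched for. Protection meant absence of clonic spasm lasting at least 5 s. The score is the number of rats protected out of four.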

Mus musculus [8] = assay: Anticonvulsant activity in ip dosed Swiss albino mouse assessed as minimum drug concentration required for inhibition of maximal electroshock-induced seizure in half or more of mouse after 0.5 hrs by MES test; assay type: functional; summary of the method: as §2
Mus musculus [9] = assay: Anticonvulsant activity in ip dosed Swiss albino mouse assessed as minimum drug concentration required for inhibition of pentylenetetrazole-induced seizures in half or more of mouse after 4 hrs by scPTZ test; assay type: functional; summary of the method: as §3
Mus musculus [10] = assay: Antioxidant activity against PTZ-induced decrease in superoxide dismutase activity in Swiss albino mouse brain assessed as enzyme units per mg of protein causing 50% inhibition in NBT reduction rate at 100 mg/kg, ip administered 30 mins before PTZ challenge measured after 4 hrs; assay type: functional; conditions: route intraperitoneal
Summary of the method: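 Same mouse dosing: 100 mg/kg i.p. 30 min before PTZ 85 mg/kg, brains taken at 4 h. Total SOD was measured in the ethanol phase of an ethanol/chloroform (5:3) extract, as inhibition of NBT reduction by xanthine–xanthine oxidase. One unit gives 50% inhibition; activity is expressed per mg protein (Lowry). n=6, mean ± SEM.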

Mus musculus [11] = assay: Antioxidant activity against PTZ-induced lipid peroxidation in Swiss albino mouse brain assessed as malondialdehyde content per mg of protein at 100 mg/kg, ip preincubated for 30 mins before PTZ challenge measured after 4 hrs by TBARS assay; assay type: functional; conditions: route intraperitoneal
Summary of the method: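 Mice were dosed 100 mg/kg i.p. 30 min before PTZ 85 mg/kg, and brains were homogenized after 4 h. For TBARS, homogenate supernatant was heated with SDS, acetic acid and 0.8% thiobarbituric acid at 95 °C for 1 h. The product was extracted into n-butanol/pyridine and read at 532 nm. Results are pmol MDA/mg protein, n=6, mean ± SEM.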

Rattus norvegicus [12] = assay: Neurotoxicity in Wistar albino rat at 50 mg/kg, po by rotarod test; assay type: toxicity, organism-based; parameters: dose 50 mg/kg, route oral; conditions: in vivo
Rattus norvegicus [13] = assay: Anticonvulsant activity against pentylenetetrazole-induced seizures in Wistar albino rat at 50 mg/kg, po up to 2 hrs by scPTZ test; assay type: functional, organism-based; parameters: dose 50 mg/kg; summary of the method: as §4
Mus musculus [14] = assay: Toxicity to Swiss albino mouse assessed as mortality following tonic extension at 300 mg/kg, ip after 0.5 hrs; assay type: organism-based; parameters: dose 300 mg/kg, route intraperitoneal; conditions: in vivo
Mus musculus [15] = assay: Neurotoxicity in Swiss albino mouse at 300 mg/kg, ip after 0.5 hrs by rotarod test; assay type: toxicity, organism-based; parameters: dose 300 mg/kg, route intraperitoneal; conditions: in vivo
Summary of the method: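 Male Swiss albino mice (18-25 g) received the compound i.p. at 30, 100 or 300 mg/kg and were tested on the rotarod 0.5 and 4 h later. Mice were pre-checked, and any that fell off within 30 s were excluded. Neurotoxicity was scored as falling off the rod. The value is the minimum dose affecting half or more of the mice.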

Mus musculus [16] = assay: Anticonvulsant activity against maximal electroshock-induced seizures in Swiss albino mouse at 300 mg/kg, ip after 4 hrs by MES test; assay type: functional, organism-based; parameters: dose 300 mg/kg; summary of the method: as §2
Mus musculus [17] = assay: Neurotoxicity in Swiss albino mouse at 300 mg/kg, ip after 4 hrs by rotarod test; assay type: toxicity, organism-based; parameters: dose 300 mg/kg, route intraperitoneal; conditions: in vivo; summary of the method: as §1
Rattus norvegicus [18] = assay: Anticonvulsant activity against pentylenetetrazole-induced seizures in Wistar albino rat at 50 mg/kg, po after 0.25 hrs by scPTZ test; assay type: functional, organism-based; parameters: dose 50 mg/kg
Summary of the method: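 Male Wistar rats (100-125 g), compound given orally at 50 mg/kg, then challenged with scPTZ at 70 mg/kg. Absence of such a convulsion counted as protection. Groups of four rats were scored at 0.25, 0.5, 1 and 2 h as number protected out of four.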

Mus musculus [19] = assay: Toxicity to Swiss albino mouse assessed as mortality following tonic extension at 300 mg/kg, ip after 4 hrs; assay type: organism-based; parameters: dose 300 mg/kg, route intraperitoneal; conditions: in vivo
Mus musculus [20] = assay: Anticonvulsant activity against pentylenetetrazole-induced seizures in Swiss albino mouse at 300 mg/kg, ip after 0.5 hrs by scPTZ test; assay type: functional, organism-based; parameters: dose 300 mg/kg; summary of the method: as §3

SMILES	Activity (Mus musculus [1]) [mg/kg]	Activity (Mus musculus [2]) [mg/kg]	Activity (Mus musculus [3])	Activity (Mus musculus [4])	Activity (Mus musculus [5]) [mg/kg]	Activity (Mus musculus [6]) [mg/kg]	Activity (Mus musculus [8]) [mg/kg]	Activity (Mus musculus [9]) [mg/kg]	Activity (Mus musculus [16])	Activity (Mus musculus [17])	also measured
O=C(N/N=C1\C(=O)Nc2ccccc21)Nc1nc2c(ccc3ccccc32)s1	100	300	inactive	inactive	300	300	–	–	–	–	–
O=C(N/N=C/c1ccc([N+](=O)[O-])cc1)Nc1nc2c(ccc3ccccc32)s1	300	300	–	–	300	100	300	300	–	–	Activity (Rattus norvegicus [7]): inactive; Activity (Mus musculus [10]): 58; Activity (Mus musculus [11]): 309 pmol
O=C(N/N=C/c1ccc(Br)cc1)Nc1nc2c(ccc3ccccc32)s1	100	100	–	–	300	100	100	100	–	–	Activity (Mus musculus [10]): 60; Activity (Mus musculus [11]): 292 pmol; Activity (Rattus norvegicus [12]): Non-toxic; Activity (Rattus norvegicus [13]): Active
CCC1(c2ccccc2)C(=O)NC(=O)NC1=O [PHENOBARBITAL]	100	30	–	–	300	30	100	30	–	–	–
C1CCc2nnnn2CC1 [PENTYLENETETRAZOL]	–	–	–	–	–	–	–	–	–	–	Activity (Mus musculus [10]): 42; Activity (Mus musculus [11]): 418 pmol
COc1ccc(/C=N/NC(=O)Nc2nc3c(ccc4ccccc43)s2)cc1	–	–	inactive	inactive	–	–	–	–	inactive	Non-toxic	Activity (Mus musculus [14]): Toxic; Activity (Mus musculus [15]): Non-toxic
CCCC(CCC)C(=O)O [VALPROIC ACID]	–	–	inactive	inactive	–	300	–	–	inactive	Non-toxic	Activity (Mus musculus [10]): 65; Activity (Mus musculus [11]): 216 pmol; Activity (Mus musculus [15]): Non-toxic
COc1cc(/C=N/NC(=O)Nc2nc3c(ccc4ccccc43)s2)ccc1O	300	300	–	–	100	300	300	300	–	–	–
O=C(N/N=C/c1ccccc1)Nc1nc2c(ccc3ccccc32)s1	100	–	–	–	300	300	300	300	inactive	–	–
O=C(N/N=C/c1ccc(F)cc1)Nc1nc2c(ccc3ccccc32)s1	300	300	–	–	300	100	300	100	–	–	Activity (Mus musculus [10]): 57; Activity (Mus musculus [11]): 278 pmol; Activity (Rattus norvegicus [12]): Non-toxic; Activity (Rattus norvegicus [13]): Active
CCC1(C)CC(=O)NC1=O (stereo not drawn) [ETHOSUXIMIDE]	–	–	inactive	inactive	–	300	–	–	inactive	Non-toxic	Activity (Rattus norvegicus [18]): inactive; Activity (Mus musculus [15]): Non-toxic
C/C(=N\NC(=O)Nc1nc2c(ccc3ccccc32)s1)c1ccccc1	100	–	inactive	–	–	300	–	300	inactive	Non-toxic	–
O=C(N/N=C/c1ccccc1O)Nc1nc2c(ccc3ccccc32)s1	100	–	–	–	100	300	100	300	inactive	–	–
O=C(N/N=C/c1ccc(Cl)cc1)Nc1nc2c(ccc3ccccc32)s1	100	100	–	–	300	300	100	–	–	–	Activity (Mus musculus [19]): Toxic
CN(C)c1ccc(/C=N/NC(=O)Nc2nc3c(ccc4ccccc43)s2)cc1	300	–	inactive	–	300	300	–	300	inactive	–	–
O=C(N/N=C/c1ccc(O)cc1)Nc1nc2c(ccc3ccccc32)s1	–	–	inactive	inactive	–	–	–	–	inactive	Non-toxic	Activity (Mus musculus [14]): Toxic; Activity (Mus musculus [15]): Non-toxic
NC(=O)N1c2ccccc2C=Cc2ccccc21 [CARBAMAZEPINE]	100	100	–	–	300	100	30	300	–	–	–
O=C1NC(=O)C(c2ccccc2)(c2ccccc2)N1 [PHENYTOIN]	100	30	–	inactive	100	–	30	–	–	–	Activity (Mus musculus [20]): inactive
O=C(N/N=C/c1ccccc1Cl)Nc1nc2c(ccc3ccccc32)s1	300	300	inactive	–	–	–	–	300	–	Non-toxic	Activity (Mus musculus [20]): inactive
O=C(N/N=C/c1ccccc1[N+](=O)[O-])Nc1nc2c(ccc3ccccc32)s1	–	–	inactive	–	100	300	–	300	inactive	–	Activity (Mus musculus [15]): Non-toxic
COc1cc(/C=N/NC(=O)Nc2nc3c(ccc4ccccc43)s2)cc(OC)c1OC	100	300	–	–	100	–	300	300	–	–	Activity (Mus musculus [20]): inactive
COc1ccc(OC)c(/C=N/NC(=O)Nc2nc3c(ccc4ccccc43)s2)c1	300	–	–	–	–	–	300	–	inactive	Non-toxic	Activity (Mus musculus [20]): inactive; Activity (Mus musculus [19]): Toxic
COc1cc(/C=N/NC(=O)Nc2nc3c(ccc4ccccc43)s2)cc(OC)c1	–	–	inactive	inactive	–	–	–	–	inactive	Non-toxic	Activity (Mus musculus [14]): Toxic; Activity (Mus musculus [15]): Non-toxic
